Sampled rows, rich in hits. Any-hit rate of the full collection: about 1%.
Fam108B inh: mouse Fam108B serine hydrolase inhibitors, primary screen, counter-screen for RBBP9 inhibitor project, biochemical, fluorescence polarization. recombinant Fam108B, FP-Rh probe fluorescence polarization. inhibition, % at 9.51 µM. 300,000 tested, 0.33% active. AID 1947, 2009;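 active = inhibition above the screen mean inhibition plus 3 SD, computed separately per campaign, cut at about 18% in these data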;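 note: inhibitors lower polarization as less probe binds the enzyme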
proCasp7 act: procaspase-7 activators, primary screen, counter-screen for procaspase-3 activator project, biochemical, absorbance, HTS, human | Caspase-7 (Homo sapiens), P55210 | recombinant procaspase-7, Ac-DEVD-pNA absorbance 405 nm; D23A/D198A/D206A triple mutant, cannot self-cleave; scale: DMSO 0, 5 µM enzyme 100 | activation, % at 8.5 µM | 330,000 tested, 0.093% active | AID 463210, 2010;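 active = percent activation above the screen-wide mean plus 3 SD, cut at about 25% in these data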
Target sequence (P55210 whole entry D23A/D198A/D206A): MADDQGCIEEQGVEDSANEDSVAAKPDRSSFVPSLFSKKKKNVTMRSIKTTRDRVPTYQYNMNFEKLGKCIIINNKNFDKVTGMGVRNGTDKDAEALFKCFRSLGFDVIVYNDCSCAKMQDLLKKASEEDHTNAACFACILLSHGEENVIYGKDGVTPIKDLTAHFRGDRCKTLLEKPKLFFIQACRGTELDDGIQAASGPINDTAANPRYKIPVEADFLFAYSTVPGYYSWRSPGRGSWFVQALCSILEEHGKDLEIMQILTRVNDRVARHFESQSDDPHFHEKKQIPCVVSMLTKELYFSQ
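Test system: Procaspase-7 triple mutant (PC-7 D3A). Also added: Ac-DEVD-pNA substrate, 400 µM as added. Schedule: 1 h enzyme–compound preincubation and 2 h substrate reaction, both 25 °C. Signal: p-Nitroaniline absorbance at 405 nm, read at 0 and 120 min. Control set: low DMSO alone, high DMSO plus 5 µM PC-7.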
proCasp3 act: activators of human procaspase-3 D3A mutant, primary screen, biochemical, absorbance, PC-3 D3A mutant, single concentration. Caspase-3 (Homo sapiens), P42574. activation, % at 8.5 µM. recombinant procaspase-3 D3A, Ac-DEVD-pNA absorbance 405 nm. 330,000 tested, 0.11% active;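 active = activation above the mean of all tested compounds plus 3 SD, cut at about 21% in these data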;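 note: 0% = DMSO alone and 100% = DMSO wells spiked with extra 5 µM PC-3 D3A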
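System: Procaspase-3 D3A mutant. Medium: Zinc-free 300 mM NaCl, 50 mM HEPES, 0.01% Triton X-100. Schedule: 1 h preincubation plus 2 h reaction at 25 °C. Measured by: 405 nm absorbance of p-nitroaniline, reads at 0 and 120 min. Read-out: percent activation relative to control range.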
LYPLA1 inh: LYPLA1 inhibitors, primary screen, counter-screen for PME1 inhibitor project, biochemical, fluorescence polarization, FP-Rh probe ABPP; 320,000 tested, 0.16% active; recombinant LYPLA1; inhibition, % at 5.9 µM; Acyl-protein thioesterase 1 (Homo sapiens), O75608;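 active = inhibition above the mean of all tested compounds plus 3 SD, set per campaign, cut at about 14% in these data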;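 note: inhibitors block serine hydrolase probe labeling of LYPLA1 so polarization falls; 0% = enzyme with DMSO and 100% = wells lacking LYPLA1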
Target sequence (O75608 whole entry, looked up): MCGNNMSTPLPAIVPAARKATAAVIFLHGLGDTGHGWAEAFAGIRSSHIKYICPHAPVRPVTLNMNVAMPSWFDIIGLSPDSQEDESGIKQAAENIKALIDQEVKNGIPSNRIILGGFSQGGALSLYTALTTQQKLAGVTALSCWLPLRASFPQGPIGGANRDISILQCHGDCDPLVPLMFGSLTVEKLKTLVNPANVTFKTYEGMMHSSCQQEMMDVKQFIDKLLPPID
PME-1 primary: PME-1 inhibitors via competitive probe labeling, primary screen, biochemical, fluorescence polarization, FP-Rh probe, HTS. inhibition, % at 5.9 µM. 320,000 tested, 0.53% active. recombinant PME-1. Protein phosphatase methylesterase 1 (Homo sapiens), Q9Y570. AID 2130, 2009;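 active = inhibition above the campaign mean of all compounds plus 3 SD, cut at about 26% in these data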;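 note: competitive labeling of PME-1 active site by serine hydrolase directed probe; 0% = PME-1 with DMSO and 100% = wells lacking PME-1 enzyme; inhibitors block probe labeling so polarization falls and inhibition rises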
LYPLA2 inh: LYPLA2 inhibitors, primary screen, counter-screen for PME1 inhibitor project, biochemical, fluorescence polarization, FP-Rh probe ABPP; recombinant LYPLA2; inhibition, % at 5.9 µM; 320,000 tested, 0.38% active; AID 2177, 2009;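 active = inhibition above the screen-wide mean plus 3 SD, limit set per campaign, cut at about 26% in these data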;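 note: 0% = LYPLA2 with DMSO and 100% = wells lacking LYPLA2 enzyme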
* hit, by the source's call; x = not tested or not shown.

SMILES	Fam108B inh	proCasp7 act	proCasp3 act	LYPLA1 inh	PME-1 primary	LYPLA2 inh
CCCn1c(SCC(=O)N2CCCC(C)C2)nnc1-c1ccccn1 (stereo not given)	-0.3	2.8	9.1	-2.5	-0.7	-6.8
CCN1CCN(c2ccc(S(=O)(=O)N3CCOCC3)cc2NC(=O)c2ccc(F)cc2Cl)CC1	1.3	18.0	-0.8	3.2	-0.3	10.7
Cc1cc2c(=O)n(Cc3ccco3)c(SCC(=O)c3ccc(Cl)s3)nc2s1	-10.9	-1.8	-6.1	-0.1	-4.0	-1.4
CC1Oc2ccccc2N(CC(=O)N2CCCC2)C1=O (stereo not given)	-2.3	8.0	0.5	1.1	-5.8	-0.3
COc1cc(/C=N/NC(=O)c2sc(N)c(C#N)c2C)cc(Br)c1O	7.6	-3.8	7.0	-3.4	31.2*	6.2
O=[N+]([O-])c1ccc(C2Nc3cccc4cccc(c34)N2)cc1	13.4	-1.1	-6.9	-6.5	28.8*	-8.5
Cc1ccc(S(=O)(=O)NCc2ccccc2)s1	1.9	2.9	3.1	1.5	0.3	5.2
COc1cc(C(=O)Nc2c(C(=O)O)[nH]c3ccc(Br)cc23)cc(OC)c1OC	9.1	5.2	2.0	12.1	31.2*	0.2
COc1ncnc2sc(-c3ccccc3)cc12	-0.7	7.7	6.8	-8.8	-0.3	-5.5
OC(COc1cccc2ccccc12)CN1CCN(c2ccc(Cl)cc2)CC1 (stereo not given)	1.1	-0.1	2.6	-1.9	3.2	1.4
Cc1oc(-c2ccc3ccccc3c2)nc1CN(C)C(C)c1ccncn1 (stereo not given)	-2.6	6.0	-8.3	-1.9	28.9*	-8.7
CCOC(=O)C1=C(C)NC(C)=C(C(=O)OCC)C1c1ccccc1/C=C/C(=O)OC(C)(C)C	0.0	29.9*	17.6	-2.8	10.2	0.0
O=c1c2ccccc2nc(N/N=C/c2c(O)ccc3ccccc23)n1O	17.9	5.3	3.5	-0.9	34.2*	-4.8
C(=N\Nc1nc2ccccc2[nH]1)/c1cccc2cccnc12	7.3	3.0	-7.3	0.2	51.5*	-5.7
O=C(O)C1Nc2c(C(F)(F)F)ccc(Cl)c2C2C=CCC12 (stereo not given)	-3.1	6.6	-4.0	1.9	0.7	6.0
CNc1ccc(Br)cc(C(=O)/C=C/c2ccc(OC)cc2)c1=O	9.9	-15.8	1.2	1.0	13.1	-1.9
CCOC(=O)c1ccc(Nc2nc(N)c3cc(OC)c(OC)cc3n2)cc1	12.5	-0.5	2.5	-3.3	27.0*	-5.9
CCC[C@H]1NC(=O)[C@H](C)N(C)C(=O)C(C)(C)C(=O)C(C)NC(=O)[C@H](Cc2ccc(OC)cc2)N(C)C(=O)[C@H](C(C)C)N(C)C(=O)CNC(=O)[C@H](CC(C)C)N(C)C(=O)CNC(=O)[C@H]([C@@H](C)CC)OC(=O)[C@H]1C (stereo not given in full)	x	-0.1	11.5	x	x	x
O=C1NN(c2ccc(Cl)c(Cl)c2)C(=O)/C1=C/c1cccc(OC(=O)c2cccs2)c1	4.3	-10.6	-6.3	-12.2	37.0*	4.2
Clc1ccc2oc(SCc3cccnc3)nc2c1	-4.8	10.6	2.4	-1.0	5.1	4.0
CCOc1ccc(NC(=S)NNc2ccnc3cc(Cl)ccc23)cc1	5.2	-34.8	-10.2	-6.3	38.4*	-0.8
CCOC(=O)c1sc(NC(=O)Nc2cccc(Cl)c2)cc1C	24.9*	-7.5	4.2	-18.9	13.2	-13.4
COc1cc2c(cc1OC)C(c1cc(Br)ccc1F)N(C(=O)CCl)CC2 (stereo not given)	-4.9	7.8	-6.2	-2.7	31.2*	5.0
COc1ccc(CCN(C)C(=O)c2ccc(C)c(S(=O)(=O)N3CCCCC3)c2)cc1OC	x	8.7	3.1	1.8	12.9	5.7
C#CCOCCOCCOCCNc1nc(N2CCN(C(=O)CCCCCCCCCCNC(=O)[C@H]([C@@H](C)CC)n3cc(CCCCCN)nn3)CC2)nc(N2CCN(C(=O)CCCCCCCCCCNC(=O)[C@@H]([C@H](C)CC)n3cc(CCCCCN)nn3)CC2)n1	-6.7	-3.2	-8.3	6.9	-8.9	57.4*
SMILES	Fam108B inh	proCasp7 act	proCasp3 act	LYPLA1 inh	PME-1 primary	LYPLA2 inh
COc1ccc(S(=O)(=O)N(C)C[C@H]2Oc3ccc(NS(=O)(=O)c4ccc(F)cc4)cc3C(=O)N([C@H](C)CO)C[C@@H]2C)cc1	x	10.9	-3.6	x	x	x
Fc1cccc2sc(Nc3nc4cc5c(cc4s3)OCO5)nc12	17.1	-155.2	-82.3	-6.8	71.9*	2.8
Oc1c(Br)cc(Br)cc1/C=N/n1c(-c2ccccc2)n[nH]c1=S	-2.2	-7.0	0.5	-0.9	-3.4	-0.6
N#Cc1ccc2nc3c(nc2c1)CCCC3	-1.4	7.4	-3.1	1.6	0.2	-4.0
Cc1ccc(C(=O)Nc2nnc(CC(=O)N/N=C/c3ccc(O)c(O)c3)s2)cc1	17.9	-5.6	5.0	-15.3	29.0*	-7.3
CCCCOc1ccc(OC(=O)c2cccnc2)cc1	6.1	5.9	1.4	-0.6	1.3	2.4
CCOC(=O)c1[nH]c(C)c(C(=O)N2CCN(c3ccc(OC)cc3)CC2)c1C	-2.8	-6.3	-5.2	-2.3	-3.1	1.4
COc1cc2c(cc1OC)CN(C(=O)C1CCCN1S(=O)(=O)c1ccc(C)cc1)CC2 (stereo not given)	-0.1	9.0	-2.6	-0.2	4.7	-7.5
CCN(CC)c1ccc(S(=O)(=O)N2CCOCC2)cc1NC(=O)CN1CCN(Cc2ccccc2)CC1	3.7	4.9	2.1	1.0	59.4*	0.3
Cc1c(S(=O)(=O)NC2CCCCCC2)c(=O)n(C)c(=O)n1C	3.5	7.3	3.9	3.9	4.3	-1.5
O=C(OCCN(C1=NS(=O)(=O)c2ccccc21)c1ccc(Cl)cc1)c1ccco1	0.9	11.9	5.7	-3.8	27.1*	-3.3
CCOC(=O)C1CCN(c2cc(C)nc3cc(-c4cccc(F)c4)nn23)CC1	4.5	30.6*	26.1*	0.0	-12.1	4.0
CCC(=O)N(C(=O)CC)N1CCN(c2ccncc2S(=O)(=O)N2CCCCC2)CC1	-1.9	-0.7	-0.2	-2.2	-7.3	3.9
Cc1ccc(CNC(=O)/C(C#N)=C\c2ccc(N(C)C)cc2)cc1	7.8	-54.3	21.8*	-1.6	26.8*	6.9
COc1ccc(/C=C2\Sc3ccc(C(=O)N4CCN(Cc5ccccc5)CC4)cc3N(C)C2=O)cc1OC	-2.2	-5.7	-3.2	-1.9	41.6*	5.6
